Holding throughout (assay type): functional
The subject of assay [1] is Mammaliicoccus sciuri. In words: Antimicrobial activity against mecA-deficient Staphylococcus sciuri assessed as resistant isolates. The procedure, abridged: (§1)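 Nasal S. sciuri isolates from the Indonesian population, grouped by presence of the S. aureus mecA and S. sciuri mecA genes. Susceptibility to the additional antibiotics was tested on the automated Vitek 2 system (AST-P549 card), and the number of resistant isolates in each group was counted.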

Assay [2] relates to Mammaliicoccus sciuri. In words: Antimicrobial activity against mecA-positive Staphylococcus sciuri assessed as resistant isolates. In outline:
as §1

Assay [3] deals with Mammaliicoccus sciuri. In words: Antimicrobial activity against mecA-deficient Staphylococcus sciuri harboring staphylococcus aureus mecA gene assessed as resistant isolates. In outline: as §1
The test system of assay [4] is Mammaliicoccus sciuri. In words: Antimicrobial activity against mecA-positive Staphylococcus sciuri harboring staphylococcus aureus mecA gene assessed as resistant isolates. The procedure, abridged:
as §1

As for `CC[C@H]1OC(=O)[C@H](C)[C@@H](O[C@H]2C[C@@](C)(OC)[C@@H](O)[C@H](C)O2)[C@H](C)[C@@H](O[C@@H]2O[C@H](C)C[C@H](N(C)C)[C@H]2O)[C@](C)(O)C[C@@H](C)C(=O)[C@H](C)[C@@H](O)[C@]1(C)O` [ERYTHROMYCIN], the Activity with Mammaliicoccus sciuri [1] was determined as 0%; in the assay on Mammaliicoccus sciuri [2], 0%; in the assay with Mammaliicoccus sciuri [3], 33.3%; in the assay on Mammaliicoccus sciuri [4], 23.1%.

Regarding `CC(=O)O[C@H]1C[C@@]2(C)[C@@H](C[C@@H](O)[C@H]3[C@@]4(C)CC[C@@H](O)[C@@H](C)[C@@H]4CC[C@@]32C)/C1=C(\CCC=C(C)C)C(=O)O` [FUSIDIC ACID], the Activity in the assay on Mammaliicoccus sciuri [1] came out at 55.6%; in the assay on Mammaliicoccus sciuri [2], 60%; with Mammaliicoccus sciuri [3] it was 44.4%; in the assay on Mammaliicoccus sciuri [4] it was 69.2%.

Consider `CCn1cc(C(=O)O)c(=O)c2cc(F)c(N3CCNCC3)cc21` [NORFLOXACIN], for which the Activity in the assay on Mammaliicoccus sciuri [1] is 0%; with Mammaliicoccus sciuri [2] it was 0%; in the assay on Mammaliicoccus sciuri [3], 66.7%; in the assay on Mammaliicoccus sciuri [4], 15.4%.

Turning to `CO[C@H]1/C=C/O[C@@]2(C)Oc3c(C)c(O)c4c(O)c(c(/C=N/N5CCN(C)CC5)c(O)c4c3C2=O)NC(=O)/C(C)=C\C=C\[C@H](C)[C@H](O)[C@@H](C)[C@@H](O)[C@@H](C)[C@H](OC(C)=O)[C@@H]1C` [RIFAMPIN], the Activity is on record as 0% with Mammaliicoccus sciuri [1], 0% in the assay with Mammaliicoccus sciuri [2], 11.1% in the assay on Mammaliicoccus sciuri [3] and 15.4% in the assay on Mammaliicoccus sciuri [4].

As for `CN(C)[C@@H]1C(O)=C(C(N)=O)C(=O)[C@@]2(O)C(O)=C3C(=O)c4c(O)cccc4[C@@](C)(O)[C@H]3C[C@@H]12` [TETRACYCLINE], the Activity with Mammaliicoccus sciuri [1] is reported as 11.1%; in the assay on Mammaliicoccus sciuri [2], 5%; in the assay on Mammaliicoccus sciuri [3], 77.8%; with Mammaliicoccus sciuri [4], 46.2%.

Consider `CN[C@H](CC(C)C)C(=O)N[C@H]1C(=O)N[C@@H](CC(N)=O)C(=O)N[C@H]2C(=O)N[C@H]3C(=O)N[C@H](C(=O)N[C@H](C(=O)O)c4cc(O)cc(O)c4-c4cc3ccc4O)[C@H](O)c3ccc(c(Cl)c3)Oc3cc2cc(c3O[C@@H]2O[C@H](CO)[C@@H](O)[C@H](O)[C@H]2O[C@H]2C[C@](C)(N)[C@H](O)[C@H](C)O2)Oc2ccc(cc2Cl)[C@H]1O` [VANCOMYCIN], for which the Activity in the assay with Mammaliicoccus sciuri [1], with Mammaliicoccus sciuri [2], in the assay on Mammaliicoccus sciuri [3] and in the assay with Mammaliicoccus sciuri [4] was 0% in each case.

Consider GENTAMICIN, for which the Activity was determined as 0% in the assay on Mammaliicoccus sciuri [1], 0% in the assay on Mammaliicoccus sciuri [2], 55.5% in the assay with Mammaliicoccus sciuri [3] and 38.5% with Mammaliicoccus sciuri [4].

The record behind these values is ChEMBL document CHEMBL1671763, “Nasal carriage of methicillin-resistant and methicillin-sensitive strains of Staphylococcus sciuri in the Indonesian population” (2010).
